Test results published in ChEMBL document CHEMBL1126775, “A pharmacological, crystallographic, and quantum chemical study of new inotropic agents” (J Med Chem, 1993).
Values joined by “and” are separate entries in the source; they are usually repeats but may differ in a detail not shown here. Identical values can stand only once.

Columns and labels:
Cavia porcellus [1] = species: Cavia porcellus; test: Effect on contractile force of spontaneously beating atria from reserpine treated guinea pigs at the concentration of 10 e-3 M; type: functional
Cavia porcellus [2] = species: Cavia porcellus; test: Effect on contractile force of spontaneously beating atria from reserpine treated guinea pigs at the concentration of 2 x 10 e-3 M; type: functional
Cavia porcellus [3] = species: Cavia porcellus; test: Effect on contractile force of spontaneously beating atria from reserpine treated guinea pigs at the concentration of 10 e-4 M; type: functional
Cavia porcellus [4] = species: Cavia porcellus; test: Effect on frequency rate of spontaneously beating atria from reserpine treated guinea pigs at the concentration of 10 e-4 M (negative chronotropic ionotropic effect); type: functional
Cavia porcellus [5] = species: Cavia porcellus; test: Effect on frequency rate of spontaneously beating atria from reserpine treated guinea pigs at the concentration of 10 e-3 M (negative chronotropic ionotropic effect); type: functional
Cavia porcellus [6] = species: Cavia porcellus; test: Effect on frequency rate of spontaneously beating atria from reserpine treated guinea pigs at the concentration of 5 x 10 e-4 M (negative chronotropic ionotropic effect); type: functional
Cavia porcellus [7] = species: Cavia porcellus; test: Effect on contractile force of spontaneously beating atria from reserpine treated guinea pigs at the concentration of 5x 10 e-4 M; type: functional
Cavia porcellus [8] = species: Cavia porcellus; test: Effect on frequency rate of spontaneously beating atria from reserpine treated guinea pigs at the concentration of 2 x 10 e-3 M (negative chronotropic ionotropic effect); type: functional
Cavia porcellus [9] = species: Cavia porcellus; test: Effect on frequency rate of spontaneously beating atria from reserpine treated guinea pigs at the concentration of 5 x 10 e-5 M (negative chronotropic ionotropic effect)
Cavia porcellus [10] = species: Cavia porcellus; test: Effect on frequency rate of spontaneously beating atria from reserpine treated guinea pigs at the concentration of 10 e-5 M; type: functional
Cavia porcellus [11] = species: Cavia porcellus; test: Effect on contractile force of spontaneously beating atria from reserpine treated guinea pigs at the concentration of 10 e-5 M; type: functional
Cavia porcellus [12] = species: Cavia porcellus; test: Effect on contractile force of spontaneously beating atria from reserpine treated guinea pigs at the concentration of 5x 10 e-5 M; type: functional
Cavia porcellus [13] = species: Cavia porcellus; test: Effect on frequency rate of spontaneously beating atria from reserpine treated guinea pigs at the concentration of 10 e-3 M; type: functional
Cavia porcellus [14] = species: Cavia porcellus; test: Effect on frequency rate of spontaneously beating atria from reserpine treated guinea pigs at the concentration of 10 e-4 M; type: functional
Cavia porcellus [15] = species: Cavia porcellus; test: Effect on frequency rate of spontaneously beating atria from reserpine treated guinea pigs at the concentration of 5 x 10 e-4 M; type: functional
Cavia porcellus [16] = species: Cavia porcellus; test: Effect on frequency rate of spontaneously beating atria from reserpine treated guinea pigs at the concentration of 2 x 10 e-3 M; type: functional
Cavia porcellus [17] = species: Cavia porcellus; test: Inotropic effect in electrically driven left atrium from reserpine-treated guinea pig at the concentration of 5 x 10 e-5 M; type: functional, Cardiac atrium
Outline: (§1)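 Atria from reserpine-pretreated guinea pigs (2 mg/kg ip, 48 and 24 h), tyramine-unresponsive only. Left atrium loaded 0.5 g, paced at 1.5 Hz with 3-ms square pulses at 10–20% above threshold. Equilibrated 90 min. Agents added cumulatively, 5 min per concentration. Isometric developed tension expressed as % increase over control.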

Cavia porcellus [18] = species: Cavia porcellus; test: Inotropic effect in electrically driven left atrium from reserpine-treated guinea pig at the concentration of 2 x 10 e-3 M; type: functional, Cardiac atrium; outline: as §1
Cavia porcellus [19] = species: Cavia porcellus; test: Inotropic effect in electrically driven left atrium from reserpine-treated guinea pig at the concentration of 5 x 10 e-4 M; type: functional, Cardiac atrium; outline: as §1
[20] = Logarithm of the sum of contributions of each atom to the total lipophilicity of the molecule; type: physicochemical; conditions: octanol/water
Cavia porcellus [21] = species: Cavia porcellus; test: Inotropic effect in electrically driven left atrium from reserpine-treated guinea pig at the concentration of 10 e-3 M; type: functional, Cardiac atrium; outline: as §1
Cavia porcellus [22] = species: Cavia porcellus; test: Inotropic effect in electrically driven left atrium from reserpine-treated guinea pig at the concentration of 10 e-4 M; type: functional, Cardiac atrium; outline: as §1
Cavia porcellus [23] = species: Cavia porcellus; test: Inotropic effect in electrically driven left atrium from reserpine-treated guinea pig at the concentration of 10 e-5 M; type: functional, Cardiac atrium; outline: as §1
Cavia porcellus [24] = species: Cavia porcellus; test: Effect on contractile force of spontaneously beating atria from reserpine treated guinea pigs at the concentration of 5x 10 e-4 M (negative ionotropic effect); type: functional
Cavia porcellus [25] = species: Cavia porcellus; test: Effect on contractile force of spontaneously beating atria from reserpine treated guinea pigs at the concentration of 10 e-4 M (negative ionotropic effect); type: functional
Cavia porcellus [26] = species: Cavia porcellus; test: Effect on contractile force of spontaneously beating atria from reserpine treated guinea pigs at the concentration of 10 e-3 M (negative ionotropic effect); type: functional
Cavia porcellus [27] = species: Cavia porcellus; test: Effect on contractile force of spontaneously beating atria from reserpine treated guinea pigs at the concentration of 2 x 10 e-3 M (negative ionotropic effect); type: functional
Cavia porcellus [28] = species: Cavia porcellus; test: Effect on contractile force of spontaneously beating atria from reserpine treated guinea pigs at the concentration of 5x 10 e-5 M (negative ionotropic effect); type: functional
Cavia porcellus [29] = species: Cavia porcellus; test: Effect on contractile force of spontaneously beating atria from reserpine treated guinea pigs at the concentration of 10 e-5 M; arrhythmias; type: functional

SMILES	Increase (Cavia porcellus [1]) [%]	Increase (Cavia porcellus [2]) [%]	Increase (Cavia porcellus [3]) [%]	Increase (Cavia porcellus [4]) [%]	Increase (Cavia porcellus [5]) [%]	Increase (Cavia porcellus [6]) [%]	Increase (Cavia porcellus [7]) [%]	Increase (Cavia porcellus [8]) [%]	Increase (Cavia porcellus [9])	Increase (Cavia porcellus [10])	Increase (Cavia porcellus [11]) [%]	Increase (Cavia porcellus [12]) [%]	Increase (Cavia porcellus [13]) [%]	Increase (Cavia porcellus [14]) [%]	Increase (Cavia porcellus [15]) [%]	Increase (Cavia porcellus [16]) [%]	Increase (Cavia porcellus [24]) [%]	Increase (Cavia porcellus [25]) [%]	Increase (Cavia porcellus [26]) [%]	Increase (Cavia porcellus [27]) [%]	further results
N#Cc1cc2c(nc1O)CCCC2=O	23.3	13.01	16.12	-6.06	-0.57	-3.85	25.67	-0.79	-3.08%	3.02%	2.59	7.87	–	–	–	–	–	–	–	–	–
O=C1CCCc2nc(O)ccc21	25.64	26.56	14.7	–	–	–	23.87	–	–	0%	0.48	7.65	15.52	6.26	12.44	18.17	–	–	–	–	–
Cc1[nH]c(=O)c(C#N)cc1-c1ccncc1 [MILRINONE]	33.09	29.31	38.76	–	–	–	46.52	–	–	16.41% and 28.1%	18.25	31.32	39.2	35.26	43.96	31.79	–	–	–	–	Increase (Cavia porcellus [17]): 22.83%; Increase (Cavia porcellus [18]): 37.95%; Increase (Cavia porcellus [19]): 44.72%; logP [20]: 2.89; Increase (Cavia porcellus [21]): 41.96%; Increase (Cavia porcellus [22]): 34.61%; Increase (Cavia porcellus [23]): 13.25%
O=C(O)c1cc2c(nc1O)CC(c1ccccc1)CC2=O (stereo not given)	–	-27.77	–	-1.21	-13.88	-4.58	–	-27.07	–	0.58% and 1.22%	1.53	2.21	–	–	–	–	-7.59	-1.21	-23.77	–	–
CC(C)C(=O)c1cc(C(=O)O)c(O)nc1C(C)C	-82.26	–	–	–	–	–	–	–	–	0.58% and 0.75%	3.46	3.21	16.19	6.01	23.17	11.35	-49.63	-8.88	–	-99.99	–
CC1CC(=O)c2cc(C(=O)O)c(O)nc2C1 (stereo not given)	8.37	11.38	4.57	–	–	–	8.53	–	–	1.5% and 2.78%	2.55	3.78	7.38	3.58	6.53	10.36	–	–	–	–	–
CC(C)(C)C(=O)c1cc(C#N)c(O)nc1C(C)(C)C	–	–	–	-0.44	-14.41	-6.73	–	-15.71	–	2.98% and 0.28%	7.34	11.34	–	–	–	–	-66.56	-16.07	-81.39	-89.11	–
CC1(C)CC(=O)c2cc(C(=O)O)c(O)nc2C1	–	–	1.66	–	-2.94	-0.69	-0.69	-4.76	–	0.41% and 1.8%	0.51	2.7	–	0.88	–	–	–	–	-3.94	-4.46	–
CC(=O)c1ccc(O)nc1C	10.27	10.35	10.35	–	–	–	9.72	–	–	1.79% and 4.14%	5.35	5.84	10.85	4.7	10.85	14.19	–	–	–	–	–
CC1(C)CC(=O)c2ccc(O)nc2C1	2.45	4.71	–	–	–	–	–	–	–	0% and 1.27%	0	–	1.06	1.05	1.09	2.65	-5.5	-3.46	–	–	Increase (Cavia porcellus [28]): -3.45%
Nc1cc(-c2ccncc2)c[nH]c1=O [INAMRINONE]	28.81	25.3	17.92	–	–	–	23.92	–	–	4.62% and 8.85%	7.08	11.52	30.69	15.68	24.11	26.3	–	–	–	–	Increase (Cavia porcellus [17]): 6.49%; Increase (Cavia porcellus [18]): 34.6%; Increase (Cavia porcellus [19]): 22.3%; logP [20]: 2.66; Increase (Cavia porcellus [21]): 27%; Increase (Cavia porcellus [22]): 17.52%; Increase (Cavia porcellus [23]): 4.5%
O=C(O)c1cc2c(nc1O)CCCC2=O	–	–	–	–	–	–	–	–	–	–	–	–	–	–	–	–	–	–	–	–	Increase (Cavia porcellus [29]): arrhythmias
O=C(O)c1cc(C(=O)c2ccccc2)c(-c2ccccc2)nc1O	–	–	–	-5.31	-25.3	-14.43	–	-35.93	-2.23% and -3.38%	–	2.45	–	–	–	–	–	-61.56	-10.02	-90.39	-100	Increase (Cavia porcellus [28]): -1.52%
CC(C)C(=O)c1cc(C#N)c(O)nc1C(C)C	–	–	1.42	–	–	–	–	–	–	2.33% and 5.14%	8.22	11.62	22.83	9.64	18.85	16.27	-34.43	–	-67.64	-86.43	–
O=C1CC(c2ccccc2)Cc2nc(O)ccc21 (stereo not given)	1.73	3.44	1.2	–	–	–	1.46	–	-3.42%	2.19%	2.28	4.52	12.61	5.61	8.85	14.52	–	–	–	–	–
N#Cc1cc(C(=O)c2ccccc2)c(-c2ccccc2)nc1O	–	–	–	-3.36	-8.29	-6.26	–	-9.96	-3.01%	0.5%	1.22	–	–	–	–	–	-32.19	-22.26	-35.54	-39.43	Increase (Cavia porcellus [28]): -6.67%
CC(C)C(=O)c1ccc(O)nc1C(C)C	–	–	16.38	-0.99	–	–	–	–	-3.28% and -5.14%	–	5.34	11.69	26.33	–	20.8	32.13	-9.42	–	-26.37	-44.47	–
CC(=O)c1cc(C(=O)O)c(O)nc1C	11.48	10.83	5.46	-5.67	-1.43	-2.31	9.55	-1.39	-4.2% and -4.31%	–	2.63	5.72	–	–	–	–	–	–	–	–	–
